Data on 10 molecules can be found in PubChem BioAssay AID720702 (The Scripps Research Institute Molecular Screening Center, 2013).

In all, about 370,000 compounds went through this assay and about 1,200 (0.32%) were called active.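 How the source made its calls: active means inhibition above the mean of all tested compounds plus 3 SD, set per campaign (cut at about 25% in these data); inactive means the rest.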 The entries come from a sample that favours actives as a whole.

Sequence of Tyrosyl-DNA phosphodiesterase 2 (Homo sapiens) (O95551 whole entry, looked up): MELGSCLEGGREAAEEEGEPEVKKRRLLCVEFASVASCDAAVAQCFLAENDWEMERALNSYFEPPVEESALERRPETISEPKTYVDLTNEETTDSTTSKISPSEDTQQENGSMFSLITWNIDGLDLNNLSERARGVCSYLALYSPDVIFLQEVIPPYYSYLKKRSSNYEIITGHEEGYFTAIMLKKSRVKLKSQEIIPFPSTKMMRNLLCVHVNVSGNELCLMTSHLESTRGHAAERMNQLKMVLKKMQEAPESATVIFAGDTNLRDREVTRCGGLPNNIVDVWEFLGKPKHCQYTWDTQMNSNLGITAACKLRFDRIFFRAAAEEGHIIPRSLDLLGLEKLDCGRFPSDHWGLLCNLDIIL

The test deals with Tyrosyl-DNA phosphodiesterase 2 (Homo sapiens) (UniProt O95551). In words: blockers of TDP2 phosphodiesterase activity – biochemical, epi absorbance, recombinant enzyme, primary screen (AID 720702).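 Further: 0% = DMSO with enzyme and 100% = buffer with substrate but no TDP2.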 Conditions: recombinant TDP2, T5PNP hydrolysis, p-nitrophenol absorbance 415 nm; at 12.8 µM; stronger effect = higher value. A digest of the protocol:
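System: recombinant human TDP2 / Amount: 120 nM TDP2 per well / Also added: 5 mM T5PNP chromogenic substrate / Doses: 12.8 µM single point, 1% DMSO / Incubation: 2 h at 37 °C / Detection: p-Nitrophenol epi absorbance / Evaluation: % inhibition relative to enzyme-containing and enzyme-free wells / Repeats: singlicate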
Take `Cn1c(C(=O)N2CCC(C(=O)N3CCC4(CC3)OCCO4)CC2)cc2sccc21`: the inhibition is -4.33% (inactive).

As for `CCOC(=O)c1cccc(C2=C(CNC(=O)c3ccncc3)[C@H]3CC[C@@H](C2)N3Cc2ccccc2)c1`, the inhibition is 4.63% (inactive).

For the molecule `CCOC(=O)c1c(N)n(Cc2ccccc2)c2nc3ccccc3nc12`, the inhibition was 82.6% (active).

Regarding `O=C1NC(=O)N(Cc2ccco2)C(=O)/C1=C\c1ccc(-c2ccc(F)cc2)o1`, the inhibition was 26.3% (active).

Turning to `N[C@@H](Cc1c[nH]c2ccccc12)c1nnc(SCc2c(F)cccc2Cl)o1`, the inhibition was 5.28% (inactive).

Consider `CC(Cc1cccs1)NCc1ccc(Cl)cc1` (stereo not given), for which the inhibition is 4.69% (inactive).

For `Cc1ccccc1CCC[C@@H](CC1CCCCC1)CN(C)C(=O)Oc1ccccc1`, the inhibition was -0.32% (inactive).

For `CCC(C)n1c(O)c(/C=N/Nc2nc3c(c(=O)n(C)c(=O)n3C)n2C)c(=O)[nH]c1=S` (stereo not given), the inhibition was -0.24% (inactive).

For the molecule `CCC(C)NC1(c2ccccc2)CCCCC1` (stereo not given), the inhibition is 5% (inactive).

As to `COc1cc(Cn2c(N)c(C(=O)NCc3ccco3)c3nc4ccccc4nc32)cc(OC)c1OC`, the inhibition was 0.54% (inactive).
